Assay results as given in PMC7900901 (SLAS discovery : advancing life sciences R & D, 2017).
Entries after “also recorded” stand apart in the source; their conditions may differ. Read-outs that look alike come from different tables or passages of the source. Each block holds one compound with its values, some of them ahead of it.

Legend:
Format in all cases: biochemical
human TDP1 [1] = target: T1, human TDP1 (Homo sapiens, UniProt Q9NUW8); assay: Continuous FRET assay, IC50 determination of inhibitors of TDP1
T1 sequence (Q9NUW8 whole entry): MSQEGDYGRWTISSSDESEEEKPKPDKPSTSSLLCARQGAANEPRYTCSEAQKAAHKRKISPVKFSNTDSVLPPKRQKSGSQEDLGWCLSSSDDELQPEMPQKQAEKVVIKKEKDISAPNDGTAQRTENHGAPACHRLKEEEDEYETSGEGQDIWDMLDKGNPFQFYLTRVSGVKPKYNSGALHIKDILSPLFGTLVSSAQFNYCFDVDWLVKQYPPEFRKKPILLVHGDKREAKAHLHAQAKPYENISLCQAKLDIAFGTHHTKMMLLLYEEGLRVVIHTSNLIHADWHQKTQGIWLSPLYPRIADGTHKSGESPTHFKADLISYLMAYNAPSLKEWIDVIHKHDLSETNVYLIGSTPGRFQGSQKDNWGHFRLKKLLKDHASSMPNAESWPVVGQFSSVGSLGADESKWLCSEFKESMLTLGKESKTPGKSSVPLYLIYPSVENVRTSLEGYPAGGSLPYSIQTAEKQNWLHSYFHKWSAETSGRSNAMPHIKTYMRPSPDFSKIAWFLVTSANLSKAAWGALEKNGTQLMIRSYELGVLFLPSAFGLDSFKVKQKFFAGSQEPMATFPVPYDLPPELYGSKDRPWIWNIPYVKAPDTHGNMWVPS

human TDP1 [2] = target: T1, human TDP1; assay: Reversibility of inhibition by preincubation and rapid dilution; conditions: for Recovery of the uninhibited control rate: after preincubation with compound for 1 h, rapid dilution; for Reversibility of inhibition: preincubation at 10X IC50 for 1 h, 100-fold dilution
human TDP1 [3] = target: T1, human TDP1; assay: Mechanism of inhibition, substrate/inhibitor matrix
Outline: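 Full-length TDP1 was preincubated with test compound on ice for 1 h. Then eosin/TAMRA FRET substrate was added, […] twofold dilutions from 2.25 to 0.035 μM, with three inhibitor levels plus a no-inhibitor control. Final TDP1 was 500 pM in PBS pH 8.0 buffer. Eosin fluorescence (ex 525/em 545 nm) was read over about 1 h at 28 °C. Rate versus substrate data were fitted to competitive, noncompetitive (pure and mixed) and uncompetitive models, with the best fit chosen by Akaike's Information Criterion.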

[4] = 500 pM TDP1, 1.5 μM FRET substrate, 1 h preincubation

Recovery of the uninhibited control rate (human TDP1 [2]): 90%
Structure (SMILES): O=C(O)C1=CC(=C(c2ccc(O)c(C(=O)O)c2)c2ccc(O)c(C(=O)O)c2)C=CC1=O [Aurintricarboxylic acid, reference compound]

IC50 (human TDP1 [1]; [4]): 24 ± 1.1 µM
Structure (SMILES): C[C@@]12CCC(=O)c3coc(c31)C(=O)c1cc3c(O)ccc(OS(=O)(=O)O)c3cc12.[Na+] [Halenaquinol sulfate]
Reversibility of inhibition (human TDP1 [2]): irreversibly inhibited TDP1; also recorded: irreversibly inhibiting TDP1

IC50 (human TDP1 [1]): 52 ± 1 µM
Structure (SMILES): C[C@H](O)C#CC#CC#CC#CCCCCCCCC(=O)O [Minquartynoic acid]

IC50 (human TDP1 [1]; [4]): 26 ± 1 µM
Reversibility of inhibition (human TDP1 [2]; listed as Halenoquinone): irreversible inhibition
Structure (SMILES): C[C@@]12CCC(=O)c3coc(c31)C(=O)c1cc3c(cc12)C(=O)C=CC3=O [Halenaquinone]
Reversibility of inhibition (human TDP1 [2]): irreversibly inhibited TDP1; also recorded: irreversibly inhibiting TDP1

Continued, compound first:

Structure (SMILES): C[C@@]12CCCc3coc(c31)C(=O)c1cc3c(cc12)C(=O)C=CC3=O [Xestoquinone]
IC50 (human TDP1 [1]): 93 ± 1.1 µM

Structure (SMILES): CC(=O)Oc1ccc2ccc(=O)oc2c1OC(C)=O [Daphnetin diacetate]
IC50 (human TDP1 [1]): 1.1 ± 0.2 µM

Structure (SMILES): COC[C@H]1OC(=O)c2coc3c2[C@@]1(C)C1=C(C3=O)[C@@H]2CCC(=O)[C@@]2(C)C[C@H]1OC(C)=O [wortmannin, reference compound]
Inhibition of TDP1 (human TDP1 [1]; concentrations up to 500 μM): unable to inhibit TDP1; also recorded: did not inhibit TDP1

Structure (SMILES): CC(C)=CCC12OC1(O)C(=O)c1c(O)cccc1C2=O (centres unmarked) [2,3-epoxy-8-hydroxy-lapachol]
Mechanism of inhibition (human TDP1 [3]; inhibitor at 0, 6.6, 20 and 60 μM, Akaike's Information Criterion): mixed-type noncompetitive mechanism
Ki (human TDP1 [3]; read-out: Kie (inhibition constant for TDP1 alone), mixed noncompetitive model): 40.9 ± 14.1 µM
Recovery of the uninhibited control rate (human TDP1 [2]): 90%
Reversibility of inhibition (human TDP1 [2]): fully reversible
